Results published in ChEMBL document CHEMBL3259739, “Synthesis and structure-activity relationship of trisubstituted thiazoles as Cdc7 kinase inhibitors” (Eur J Med Chem, 2014).

Tests used:
[1] = target: Glycogen synthase kinase-3 beta (Homo sapiens) (UniProt P49841); experiment: Inhibition of GSK3B (unknown origin) at 1 uM relative to control; values are per cent of control
[2] = target: Ephrin type-A receptor 4 (Homo sapiens) (UniProt P54764); experiment: Inhibition of EPHA4 (unknown origin) at 1 uM relative to control; values are per cent of control
[3] = target: T1, Ephrin type-B receptor 3 (Homo sapiens) (UniProt P54753); experiment: Inhibition of EPHB3 (unknown origin) at 1 uM relative to control; values are per cent of control
T1 sequence (whole entry): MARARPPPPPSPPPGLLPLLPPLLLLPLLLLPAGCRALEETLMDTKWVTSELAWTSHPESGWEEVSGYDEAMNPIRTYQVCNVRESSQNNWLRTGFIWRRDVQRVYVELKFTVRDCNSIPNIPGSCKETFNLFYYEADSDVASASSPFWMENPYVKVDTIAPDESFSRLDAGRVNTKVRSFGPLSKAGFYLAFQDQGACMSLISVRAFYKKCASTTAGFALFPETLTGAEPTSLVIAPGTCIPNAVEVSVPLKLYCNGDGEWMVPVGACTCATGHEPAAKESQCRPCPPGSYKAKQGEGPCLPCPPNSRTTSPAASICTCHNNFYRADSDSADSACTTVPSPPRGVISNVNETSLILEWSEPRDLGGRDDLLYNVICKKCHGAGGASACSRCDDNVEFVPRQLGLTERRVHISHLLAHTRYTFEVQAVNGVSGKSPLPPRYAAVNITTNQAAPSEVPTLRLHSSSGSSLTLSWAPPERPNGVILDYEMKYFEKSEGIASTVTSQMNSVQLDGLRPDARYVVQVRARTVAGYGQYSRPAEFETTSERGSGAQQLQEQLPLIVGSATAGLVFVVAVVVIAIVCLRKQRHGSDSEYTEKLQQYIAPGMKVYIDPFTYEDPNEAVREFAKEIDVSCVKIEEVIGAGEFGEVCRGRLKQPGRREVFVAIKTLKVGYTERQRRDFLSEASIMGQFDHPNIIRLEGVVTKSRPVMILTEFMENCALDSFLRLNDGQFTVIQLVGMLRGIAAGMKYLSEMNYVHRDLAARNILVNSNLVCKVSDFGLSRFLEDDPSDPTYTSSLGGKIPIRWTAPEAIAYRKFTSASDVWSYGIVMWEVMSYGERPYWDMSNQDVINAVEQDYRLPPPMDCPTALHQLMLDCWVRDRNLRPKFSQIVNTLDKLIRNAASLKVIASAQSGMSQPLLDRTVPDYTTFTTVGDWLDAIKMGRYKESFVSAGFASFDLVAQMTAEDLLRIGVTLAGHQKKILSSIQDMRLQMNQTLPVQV

[4] = target: RAC-beta serine/threonine-protein kinase (Homo sapiens) (UniProt P31751); experiment: Inhibition of AKT2 (unknown origin) at 1 uM relative to control; values are per cent of control
[5] = target: Dual specificity protein kinase CLK4 (Homo sapiens) (UniProt Q9HAZ1); experiment: Inhibition of CLK4 (unknown origin) at 1 uM relative to control; values are per cent of control
[6] = target: Dual specificity tyrosine-phosphorylation-regulated kinase 1B (Homo sapiens) (UniProt Q9Y463); experiment: Inhibition of DYRK1B (unknown origin) at 1 uM relative to control; values are per cent of control
[7] = target: Receptor-type tyrosine-protein kinase FLT3 (Homo sapiens) (UniProt P36888); experiment: Inhibition of FLT3 (unknown origin) at 1 uM relative to control; values are per cent of control
[8] = target: Serine/threonine-protein kinase/endoribonuclease IRE1 (Homo sapiens) (UniProt O75460); experiment: Inhibition of ERN1 (unknown origin) at 1 uM relative to control; values are per cent of control
[9] = target: T2, Serine/threonine-protein kinase D2 (Homo sapiens) (UniProt Q9BZL6); experiment: Inhibition of PRKD2 (unknown origin) at 1 uM relative to control; details: values are per cent of control
T2 sequence (whole entry): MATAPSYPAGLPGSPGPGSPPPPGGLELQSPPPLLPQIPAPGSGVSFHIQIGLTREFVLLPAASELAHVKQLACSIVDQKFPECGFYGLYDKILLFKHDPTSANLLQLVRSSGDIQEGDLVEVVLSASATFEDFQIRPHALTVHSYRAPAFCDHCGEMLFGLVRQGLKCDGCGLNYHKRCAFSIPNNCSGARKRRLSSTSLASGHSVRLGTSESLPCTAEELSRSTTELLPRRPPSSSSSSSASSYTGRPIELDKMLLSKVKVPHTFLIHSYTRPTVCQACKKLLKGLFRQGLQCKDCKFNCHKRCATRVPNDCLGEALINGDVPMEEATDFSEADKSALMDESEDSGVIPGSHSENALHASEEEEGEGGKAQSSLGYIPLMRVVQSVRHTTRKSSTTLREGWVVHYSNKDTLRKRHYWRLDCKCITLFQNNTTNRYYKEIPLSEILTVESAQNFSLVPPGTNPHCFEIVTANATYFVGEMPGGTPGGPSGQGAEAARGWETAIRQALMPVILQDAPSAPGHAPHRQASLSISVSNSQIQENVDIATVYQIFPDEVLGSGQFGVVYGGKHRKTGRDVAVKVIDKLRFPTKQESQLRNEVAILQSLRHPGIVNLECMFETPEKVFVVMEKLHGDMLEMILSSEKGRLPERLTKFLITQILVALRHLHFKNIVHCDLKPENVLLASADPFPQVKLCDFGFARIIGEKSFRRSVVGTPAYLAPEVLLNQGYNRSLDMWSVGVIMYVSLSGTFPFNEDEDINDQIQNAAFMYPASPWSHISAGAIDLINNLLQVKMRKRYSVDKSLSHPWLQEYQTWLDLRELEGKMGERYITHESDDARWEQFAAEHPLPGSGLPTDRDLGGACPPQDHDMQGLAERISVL
In short: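 KinomeSCAN competitive binding panel of 100 kinases; compounds tested at 1 µM in duplicate; read-out is percent […] control.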

Chain of Receptor-type tyrosine-protein kinase FLT3 (Homo sapiens) (P36888 whole entry): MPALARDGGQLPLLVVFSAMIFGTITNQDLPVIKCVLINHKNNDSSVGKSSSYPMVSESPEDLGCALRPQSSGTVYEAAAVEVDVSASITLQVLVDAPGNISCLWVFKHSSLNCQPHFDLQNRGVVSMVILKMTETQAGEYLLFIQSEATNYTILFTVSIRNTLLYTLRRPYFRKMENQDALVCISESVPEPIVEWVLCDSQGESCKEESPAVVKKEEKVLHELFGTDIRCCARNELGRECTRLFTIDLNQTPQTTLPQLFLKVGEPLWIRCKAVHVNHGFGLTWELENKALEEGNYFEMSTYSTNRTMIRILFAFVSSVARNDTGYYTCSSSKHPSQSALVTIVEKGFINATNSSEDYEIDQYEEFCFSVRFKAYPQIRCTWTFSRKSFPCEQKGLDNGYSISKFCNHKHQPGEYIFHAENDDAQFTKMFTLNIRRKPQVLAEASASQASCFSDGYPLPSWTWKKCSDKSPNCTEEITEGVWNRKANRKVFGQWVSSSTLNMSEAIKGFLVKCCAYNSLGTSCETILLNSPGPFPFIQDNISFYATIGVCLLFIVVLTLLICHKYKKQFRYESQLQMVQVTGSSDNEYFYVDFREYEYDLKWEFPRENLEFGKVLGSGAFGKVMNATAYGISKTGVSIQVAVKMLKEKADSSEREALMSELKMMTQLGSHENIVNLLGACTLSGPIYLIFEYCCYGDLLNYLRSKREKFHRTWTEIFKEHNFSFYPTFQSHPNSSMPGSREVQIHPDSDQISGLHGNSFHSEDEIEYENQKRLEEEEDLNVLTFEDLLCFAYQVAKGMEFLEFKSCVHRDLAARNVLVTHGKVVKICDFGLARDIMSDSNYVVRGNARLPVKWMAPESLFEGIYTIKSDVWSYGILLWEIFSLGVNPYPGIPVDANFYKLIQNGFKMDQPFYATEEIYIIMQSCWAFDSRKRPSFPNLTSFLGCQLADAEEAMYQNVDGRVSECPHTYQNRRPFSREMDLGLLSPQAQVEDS
Chain of Ephrin type-A receptor 4 (Homo sapiens) (P54764 whole entry): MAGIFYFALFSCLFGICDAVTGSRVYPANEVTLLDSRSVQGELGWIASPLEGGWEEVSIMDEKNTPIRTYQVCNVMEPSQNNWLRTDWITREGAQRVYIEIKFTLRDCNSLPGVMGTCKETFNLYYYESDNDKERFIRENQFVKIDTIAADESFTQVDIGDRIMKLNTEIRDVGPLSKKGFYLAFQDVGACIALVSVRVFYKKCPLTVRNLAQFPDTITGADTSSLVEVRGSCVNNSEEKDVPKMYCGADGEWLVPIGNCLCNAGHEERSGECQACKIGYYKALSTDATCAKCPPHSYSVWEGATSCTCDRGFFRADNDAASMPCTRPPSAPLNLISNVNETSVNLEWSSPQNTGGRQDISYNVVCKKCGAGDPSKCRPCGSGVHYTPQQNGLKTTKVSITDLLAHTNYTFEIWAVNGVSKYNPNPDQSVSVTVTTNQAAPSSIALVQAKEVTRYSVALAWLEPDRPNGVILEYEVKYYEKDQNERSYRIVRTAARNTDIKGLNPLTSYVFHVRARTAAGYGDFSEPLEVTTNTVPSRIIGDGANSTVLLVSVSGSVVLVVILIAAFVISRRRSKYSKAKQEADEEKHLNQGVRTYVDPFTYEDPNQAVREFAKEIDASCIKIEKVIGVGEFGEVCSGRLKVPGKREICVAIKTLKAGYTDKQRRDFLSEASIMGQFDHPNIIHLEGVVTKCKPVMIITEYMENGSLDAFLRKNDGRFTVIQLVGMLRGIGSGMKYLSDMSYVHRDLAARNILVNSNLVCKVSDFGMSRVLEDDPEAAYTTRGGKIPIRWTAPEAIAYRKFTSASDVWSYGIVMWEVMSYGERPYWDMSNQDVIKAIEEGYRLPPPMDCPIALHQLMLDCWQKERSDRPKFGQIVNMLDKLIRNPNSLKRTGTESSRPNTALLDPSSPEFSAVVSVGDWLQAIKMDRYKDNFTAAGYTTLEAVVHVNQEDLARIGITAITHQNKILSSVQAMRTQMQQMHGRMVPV
Chain of Dual specificity protein kinase CLK4 (Homo sapiens) (Q9HAZ1 whole entry, looked up): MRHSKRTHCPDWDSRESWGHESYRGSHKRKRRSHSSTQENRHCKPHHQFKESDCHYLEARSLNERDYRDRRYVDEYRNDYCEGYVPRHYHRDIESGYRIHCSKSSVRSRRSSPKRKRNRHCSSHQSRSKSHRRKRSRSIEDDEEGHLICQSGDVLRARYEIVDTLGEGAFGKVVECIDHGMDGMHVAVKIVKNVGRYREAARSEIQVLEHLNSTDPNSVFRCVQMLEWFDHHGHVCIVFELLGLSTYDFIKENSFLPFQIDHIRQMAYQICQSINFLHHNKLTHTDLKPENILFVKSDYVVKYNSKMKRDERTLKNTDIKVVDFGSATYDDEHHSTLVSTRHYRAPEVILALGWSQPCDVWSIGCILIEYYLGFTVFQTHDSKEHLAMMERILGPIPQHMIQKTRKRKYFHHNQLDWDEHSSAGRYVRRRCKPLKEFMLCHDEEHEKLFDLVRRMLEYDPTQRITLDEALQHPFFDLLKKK
Chain of RAC-beta serine/threonine-protein kinase (Homo sapiens) (P31751 whole entry): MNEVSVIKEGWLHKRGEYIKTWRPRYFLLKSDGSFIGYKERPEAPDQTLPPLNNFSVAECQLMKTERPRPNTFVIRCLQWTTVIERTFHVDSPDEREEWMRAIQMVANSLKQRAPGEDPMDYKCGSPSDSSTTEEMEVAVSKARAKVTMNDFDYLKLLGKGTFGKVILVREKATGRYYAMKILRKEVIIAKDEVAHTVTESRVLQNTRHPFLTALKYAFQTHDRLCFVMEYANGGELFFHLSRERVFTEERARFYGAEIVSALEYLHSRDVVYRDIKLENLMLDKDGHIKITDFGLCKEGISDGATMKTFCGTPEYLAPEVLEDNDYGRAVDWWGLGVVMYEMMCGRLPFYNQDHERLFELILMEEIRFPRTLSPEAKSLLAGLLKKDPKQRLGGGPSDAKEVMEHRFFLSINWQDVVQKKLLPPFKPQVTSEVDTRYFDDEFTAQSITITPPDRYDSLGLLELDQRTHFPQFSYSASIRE
Chain of Dual specificity tyrosine-phosphorylation-regulated kinase 1B (Homo sapiens) (Q9Y463 whole entry, looked up): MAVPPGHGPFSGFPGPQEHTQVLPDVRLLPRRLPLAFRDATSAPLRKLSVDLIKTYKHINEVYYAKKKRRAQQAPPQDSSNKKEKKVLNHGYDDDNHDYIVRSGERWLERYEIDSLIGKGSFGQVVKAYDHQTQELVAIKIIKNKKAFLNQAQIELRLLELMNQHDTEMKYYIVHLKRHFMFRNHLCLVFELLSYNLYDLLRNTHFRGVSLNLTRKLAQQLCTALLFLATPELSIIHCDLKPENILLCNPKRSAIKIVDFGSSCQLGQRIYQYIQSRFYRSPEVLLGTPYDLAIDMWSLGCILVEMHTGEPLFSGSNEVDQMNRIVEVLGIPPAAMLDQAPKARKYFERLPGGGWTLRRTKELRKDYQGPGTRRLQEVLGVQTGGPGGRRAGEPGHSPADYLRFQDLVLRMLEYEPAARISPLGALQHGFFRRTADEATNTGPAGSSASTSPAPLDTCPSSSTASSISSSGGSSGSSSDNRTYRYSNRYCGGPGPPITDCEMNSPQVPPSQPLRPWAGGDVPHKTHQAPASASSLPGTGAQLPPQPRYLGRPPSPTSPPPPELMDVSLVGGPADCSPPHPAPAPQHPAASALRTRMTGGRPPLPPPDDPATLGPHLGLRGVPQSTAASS
Chain of Serine/threonine-protein kinase/endoribonuclease IRE1 (Homo sapiens) (O75460 19-977 limits assumed): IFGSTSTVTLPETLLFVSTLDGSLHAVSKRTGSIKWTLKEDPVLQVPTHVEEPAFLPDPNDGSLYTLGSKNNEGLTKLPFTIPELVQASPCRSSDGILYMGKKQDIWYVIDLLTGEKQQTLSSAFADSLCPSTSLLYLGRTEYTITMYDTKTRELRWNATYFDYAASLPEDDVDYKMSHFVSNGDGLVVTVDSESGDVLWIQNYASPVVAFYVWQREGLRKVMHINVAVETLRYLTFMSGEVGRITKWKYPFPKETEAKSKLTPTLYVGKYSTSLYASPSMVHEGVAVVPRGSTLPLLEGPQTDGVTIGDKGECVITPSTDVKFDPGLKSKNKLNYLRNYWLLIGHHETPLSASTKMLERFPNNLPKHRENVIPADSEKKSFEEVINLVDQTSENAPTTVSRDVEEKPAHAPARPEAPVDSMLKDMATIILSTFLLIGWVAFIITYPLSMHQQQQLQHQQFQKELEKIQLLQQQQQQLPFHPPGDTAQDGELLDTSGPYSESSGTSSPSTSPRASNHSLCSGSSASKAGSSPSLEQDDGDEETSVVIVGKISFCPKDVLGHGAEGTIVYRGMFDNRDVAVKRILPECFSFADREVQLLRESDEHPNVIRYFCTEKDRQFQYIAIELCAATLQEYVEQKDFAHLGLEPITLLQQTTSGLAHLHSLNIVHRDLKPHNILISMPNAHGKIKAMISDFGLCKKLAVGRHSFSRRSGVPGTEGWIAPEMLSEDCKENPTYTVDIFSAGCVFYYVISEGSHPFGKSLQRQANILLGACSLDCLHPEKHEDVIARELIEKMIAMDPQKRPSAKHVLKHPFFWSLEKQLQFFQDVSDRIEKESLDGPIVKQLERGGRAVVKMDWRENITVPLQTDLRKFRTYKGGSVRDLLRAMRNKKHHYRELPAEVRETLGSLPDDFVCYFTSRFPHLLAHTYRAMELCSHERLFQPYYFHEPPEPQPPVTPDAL
Chain of Glycogen synthase kinase-3 beta (Homo sapiens) (P49841 whole entry, looked up): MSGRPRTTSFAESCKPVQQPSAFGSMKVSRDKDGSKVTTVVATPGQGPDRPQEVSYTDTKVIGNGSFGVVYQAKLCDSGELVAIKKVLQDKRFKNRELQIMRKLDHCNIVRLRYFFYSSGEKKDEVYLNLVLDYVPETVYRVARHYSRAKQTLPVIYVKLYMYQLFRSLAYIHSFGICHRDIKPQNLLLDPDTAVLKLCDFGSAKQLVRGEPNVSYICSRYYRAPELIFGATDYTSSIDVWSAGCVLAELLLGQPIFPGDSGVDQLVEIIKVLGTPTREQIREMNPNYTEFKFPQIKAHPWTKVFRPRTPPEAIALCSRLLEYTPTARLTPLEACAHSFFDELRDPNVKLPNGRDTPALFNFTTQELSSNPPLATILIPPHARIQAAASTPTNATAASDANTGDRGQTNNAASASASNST

CCOC(=O)c1sc(-c2ccncc2)nc1O
residual activity [1]: 100%
residual activity [2]: 58%
residual activity [3]: 71%
residual activity [4]: 96%
residual activity [5]: 92%
residual activity [6]: 86%
residual activity [7]: 87%
residual activity [8]: 100%
residual binding, % of control [9]: 99%

COc1ccc(-c2nc(-c3ccnc(N)n3)sc2C(N)=O)c(Cl)c1
residual activity [1]: 6.8%
residual activity [2]: 100%
residual activity [3]: 97%
residual activity [4]: 100%
residual activity [5]: 0%
residual activity [6]: 0.3%
residual activity [7]: 100%
residual activity [8]: 32%
residual binding, % of control [9]: 77%

NC(=O)c1sc(-c2ccnc(N)n2)nc1-c1ccc(Cl)cc1Cl
residual activity [1]: 6.4%
residual activity [2]: 72%
residual activity [3]: 86%
residual activity [4]: 100%
residual activity [5]: 0%
residual activity [6]: 0.4%
residual activity [7]: 66%
residual activity [8]: 100%
residual binding, % of control [9]: 92%
